Source: paper PMC2878397 (Journal of natural products, 2010)
Read-outs that look alike come from different tables or passages of the source.

Assays:
NF-κB p50 = target: T1, NF-κB p50 (Homo sapiens, UniProt P19838); assay: Enzyme-based ELISA NF-κB p50 assay; assay type: biochemical
T1 sequence (P19838 1-433 limits assumed): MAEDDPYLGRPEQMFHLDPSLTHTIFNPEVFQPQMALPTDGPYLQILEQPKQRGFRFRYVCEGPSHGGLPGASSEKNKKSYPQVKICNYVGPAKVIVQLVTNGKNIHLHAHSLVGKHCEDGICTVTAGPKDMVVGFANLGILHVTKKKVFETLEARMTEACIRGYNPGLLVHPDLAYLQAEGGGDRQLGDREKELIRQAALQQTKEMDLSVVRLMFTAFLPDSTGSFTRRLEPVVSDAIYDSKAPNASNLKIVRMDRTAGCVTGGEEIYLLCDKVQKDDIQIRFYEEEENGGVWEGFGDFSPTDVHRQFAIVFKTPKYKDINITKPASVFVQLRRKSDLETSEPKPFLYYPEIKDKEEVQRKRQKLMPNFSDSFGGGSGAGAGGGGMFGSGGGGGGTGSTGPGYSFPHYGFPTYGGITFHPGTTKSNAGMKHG

NF-κB p65 = NF-κB p65 (Homo sapiens, UniProt Q04206); assay: Enzyme-based ELISA NF-κB p65 assay; assay type: biochemical
[1] = tested on: HT-29 human colon cancer cells; assay: Cytotoxicity assay against HT-29 cells; assay type: cell-based; conditions: for IC50: Homo sapiens, HT-29, 72 h, read-out: cytotoxicity ED50; for cytotoxicity ED50: HT-29 cells, three days incubation, SRB
Summary of the method: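 Trypsinized HT-29 cells seeded in 96-well plates with test compound in DMSO; DMSO-only wells as negative control, paclitaxel as positive control. Incubated 3 days at 37 °C, 5% CO2. Cells fixed, held 30 min at room temperature, water-washed, air-dried overnight, then stained with sulforhodamine B. Dye released in tris-base buffer, absorbance read at 515 nm. Cytotoxicity calculated against negative control, reported as ED50 (μM).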

P388 leukemia cells = conditions: cited from earlier work
9PS = 9PS in vitro test system; cited from earlier work
9KB = 9KB in vitro test system; cited from earlier work

Chain of NF-κB p65 (Q04206 whole entry, one chain of several): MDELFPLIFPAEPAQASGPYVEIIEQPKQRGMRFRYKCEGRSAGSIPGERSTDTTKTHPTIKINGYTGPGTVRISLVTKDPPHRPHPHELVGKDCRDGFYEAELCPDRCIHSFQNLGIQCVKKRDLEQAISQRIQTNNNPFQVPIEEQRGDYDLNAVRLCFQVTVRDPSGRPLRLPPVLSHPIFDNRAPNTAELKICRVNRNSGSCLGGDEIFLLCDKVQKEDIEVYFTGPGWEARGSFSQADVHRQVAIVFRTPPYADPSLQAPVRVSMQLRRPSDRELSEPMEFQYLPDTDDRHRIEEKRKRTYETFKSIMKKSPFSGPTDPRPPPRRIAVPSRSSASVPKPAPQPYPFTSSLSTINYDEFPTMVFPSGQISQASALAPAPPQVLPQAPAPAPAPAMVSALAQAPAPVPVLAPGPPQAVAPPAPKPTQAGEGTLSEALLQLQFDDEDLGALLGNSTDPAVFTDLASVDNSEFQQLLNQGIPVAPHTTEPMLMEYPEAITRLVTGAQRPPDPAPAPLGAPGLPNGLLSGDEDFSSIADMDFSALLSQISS

Row | IC50 (NF-κB p50) [µM] | IC50 (NF-κB p65) [µM] | Compound | cytotoxicity ED50 [1] [µM] | further results
1 | > 10 | > 10 | CC1(C)C=Cc2c(cc(O)c3c(=O)c4c(oc23)-c2c(O)cc(O)c3c2C(C4)C(C)(C)O3)O1 (stereo not shown) [Compound 8, cycloartobiloxanthone] | – | –
2 | > 10 | > 10 | C=C(C)[C@H]1Cc2c(oc3cc(O)c(CC=C(C)C)c(O)c3c2=O)C2=C1C(=O)C(O)=C(CC=C(C)C)C2=O [Compound 6, artonin O] | – | –
3 | 2 | > 10 | C=C(C)[C@H]1Cc2c(oc3c(CC=C(C)C)c(O)c(CC=C(C)C)c(O)c3c2=O)-c2c(O)cc(O)c(O)c21 [Compound 1, (5R)-5,6-dihydro-1,3,4,8,10-pentahydroxy-5-isopropenyl-9,11-bis(3-methyl-2-butenyl)-7H-benzo[c]xanthen-7-one] | – | –
4 | > 10 | > 10 | CC1(C)C=Cc2cc3c(cc2O1)Oc1cc(O)ccc1C(O)=C3 [Compound 5, 2,2-dimethyl-2H-benzo{6,7-oxepino[3,2-g]}chromene-7,10-diol] | – | IC50 [1]: 10.7 µM
5 | – | – | C=C(C)c1cc2c(=O)c3c(O)c(CC=C(C)C)c(O)cc3oc2c2c1C(=O)C(O)=C(CC=C(C)C)C2=O [Compound 3, 4,8,10-trihydroxy-5-isopropenyl-2,9-bis(3-methyl-2-butenyl)-7-benzo[c]xanthen-2,4,7-trione] | >10 | –
6 | > 10 | > 10 | CC(C)=CCc1c(O)c(CC=C(C)C)c2oc3c(c(=O)c2c1O)C(C=C(C)C)Oc1cc(O)c(O)cc1-3 (stereo not shown) [Compound 4, 2,3,8,10-tetrahydroxy-6-(2-methylpropenyl)-9,11-bis(3-methyl-2-butenyl)-6H[1]benzopyrano[4,3-b]benzopyran-7-one] | – | –
7 | 3.7 | 2.3 | C=C(C)[C@H]1Cc2c(oc3c4c(cc(O)c3c2=O)OC(C)(C)C=C4)-c2c(O)cc(O)c(O)c21 [Compound 7, artobiloxanthone] | >10 | –
8 | – | – | CC(C)=CCc1c(-c2cc(O)c(O)cc2O)oc2c3c(cc(O)c2c1=O)OC(C)(C)C=C3 [artonin E] | – | cytotoxicity ED50 (P388 leukemia cells): 0.06 µg/mL
9 | – | – | COc1cc(O)c2c(=O)c3cc4c5c(c(O)cc(O)c5c3oc2c1)OC4(C)C [artonin K] | – | IC50 [1]: > 10 µM
10 | – | – | 3-hydroxy-4,3′,5′-trimethoxy-trans-stilbene [Compound 9] | 8.7 | cytotoxicity ED50 (9PS): 0.1 µg/mL; IC50 (NF-κB p50; read-out: NF-κB p50 inhibition IC50, HeLa nuclear extract, ELISA): > 10 µM; cytotoxicity ED50 (9KB): 0.01 µg/mL; IC50 (NF-κB p65; read-out: NF-κB p65 inhibition IC50, HeLa nuclear extract, ELISA): > 10 µM
